From ChEMBL document CHEMBL3774311, “Synthesis and in vitro antitumour activity of tiazofurin analogues with nitrogen functionalities at the C-2' position” (Eur J Med Chem, 2016)
pIC50: −log10 of the molar value.

Experiments:
K562 [1] = experiment: Antiproliferative activity against human K562 cells after 72 hrs by MTT assay; format: functional, cell-based
In short: (§1)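 Human tumour lines and MRC-5 foetal lung fibroblasts (normal-cell comparator) exposed to compounds for 72 h; viability read by standard MTT assay. IC50 taken as concentration inhibiting growth by 50% versus untreated control; means of three independent experiments, coefficients of variation under 10%.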

[2] = Antiproliferative activity against human HL60 cells after 72 hrs by MTT assay; format: functional, cell-based, HL-60; in short: as §1
Raji = experiment: Antiproliferative activity against human Raji cells after 72 hrs by MTT assay; format: functional, cell-based; in short: as §1
HeLa = experiment: Antiproliferative activity against human HeLa cells after 72 hrs by MTT assay; format: functional, cell-based; in short: as §1
K562 [3] = experiment: Induction of cell cycle arrest in human K562 cells assessed as accumulation at Sub-G1 phase after 24 hrs by propidium iodide staining-based flow cytometry (reference value: 1.05%); format: functional
In short: (§2)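 Exponentially growing K562 cells treated 24 or 72 h; cells stained with propidium iodide and cell-cycle distribution (sub-G1, G0/G1, S, G2/M, %) measured by flow cytometry; untreated cells as control.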

K562 [4] = experiment: Induction of cell cycle arrest in human K562 cells assessed as accumulation at Sub-G1 phase after 72 hrs by propidium iodide staining-based flow cytometry (reference value: 3.04%); format: functional; in short: as §2
K562 [5] = experiment: Induction of cell cycle arrest in human K562 cells assessed as accumulation at G0/G1 phase after 24 hrs by propidium iodide staining-based flow cytometry (reference value: 36.28%); format: functional; in short: as §2
K562 [6] = experiment: Induction of cell cycle arrest in human K562 cells assessed as accumulation at G0/G1 phase after 72 hrs by propidium iodide staining-based flow cytometry (reference value: 45.92%); format: functional; in short: as §2
K562 [7] = experiment: Induction of cell cycle arrest in human K562 cells assessed as accumulation at S phase after 24 hrs by propidium iodide staining-based flow cytometry (reference value: 48.38%); format: functional; in short: as §2
K562 [8] = experiment: Induction of cell cycle arrest in human K562 cells assessed as accumulation at S phase after 72 hrs by propidium iodide staining-based flow cytometry (reference value: 35.73%); format: functional; in short: as §2
K562 [9] = experiment: Induction of cell cycle arrest in human K562 cells assessed as accumulation at G2/M phase after 24 hrs by propidium iodide staining-based flow cytometry (reference value: 14.29%); format: functional; in short: as §2
K562 [10] = experiment: Induction of cell cycle arrest in human K562 cells assessed as accumulation at G2/M phase after 72 hrs by propidium iodide staining-based flow cytometry (reference value: 15.31%); format: functional; in short: as §2
K562 [11] = experiment: Induction of specific apoptosis in human K562 cells after 24 hrs by annexin V-FITC/propidium iodide staining based flow cytometry; format: functional; set-up: concentration or dose not given beside the values
In short: (§3)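 K562 cells treated 24 or 72 h, double-stained with Annexin V-FITC/PI and analysed by flow cytometry to give percentages of live, apoptotic and necrotic cells; apoptotic and necrotic responses expressed as specific apoptosis or specific necrosis (%).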

K562 [12] = experiment: Induction of specific apoptosis in human K562 cells after 72 hrs by annexin V-FITC/propidium iodide staining based flow cytometry; format: functional; set-up: concentration or dose not given beside the values; in short: as §3
K562 [13] = experiment: Induction of specific necrosis in human K562 cells after 24 hrs by annexin V-FITC/propidium iodide staining based flow cytometry; format: functional; set-up: concentration or dose not given beside the values; in short: as §3
K562 [14] = experiment: Induction of specific necrosis in human K562 cells after 72 hrs by annexin V-FITC/propidium iodide staining based flow cytometry; format: functional; set-up: concentration or dose not given beside the values; in short: as §3
K562 [15] = experiment: Induction of apoptosis in human K562 cells assessed as necrotic cells after 24 hrs by annexin V-FITC/propidium iodide staining based flow cytometry (reference value: 1.50%); format: functional; in short: as §3
K562 [16] = experiment: Induction of apoptosis in human K562 cells assessed as late apoptotic cells after 24 hrs by annexin V-FITC/propidium iodide staining based flow cytometry (reference value: 4.58%); format: functional; in short: as §3
K562 [17] = experiment: Induction of apoptosis in human K562 cells assessed as living cells after 24 hrs by annexin V-FITC/propidium iodide staining based flow cytometry (reference value: 85.85%); format: functional; in short: as §3
K562 [18] = experiment: Induction of apoptosis in human K562 cells assessed as early apoptotic cells after 24 hrs by annexin V-FITC/propidium iodide staining based flow cytometry (reference value: 8.09%); format: functional; in short: as §3
K562 [19] = experiment: Induction of apoptosis in human K562 cells assessed as necrotic cells after 72 hrs by annexin V-FITC/propidium iodide staining based flow cytometry (reference value: 7.23%); format: functional; in short: as §3
K562 [20] = experiment: Induction of apoptosis in human K562 cells assessed as late apoptotic cells after 72 hrs by annexin V-FITC/propidium iodide staining based flow cytometry (reference value: 5.24%); format: functional; in short: as §3
K562 [21] = experiment: Induction of apoptosis in human K562 cells assessed as living cells after 72 hrs by annexin V-FITC/propidium iodide staining based flow cytometry (reference value: 84.31%); format: functional; in short: as §3
K562 [22] = experiment: Induction of apoptosis in human K562 cells assessed as early apoptotic cells after 72 hrs by annexin V-FITC/propidium iodide staining based flow cytometry (reference value: 3.22%); format: functional; in short: as §3
K562 [23] = experiment: Induction of apoptosis in human K562 cells assessed as Bcl2 protein level after 24 hrs by Western blotting method (reference value: 22.81%); format: functional
K562 [24] = experiment: Induction of apoptosis in human K562 cells assessed as Bax protein level after 24 hrs by Western blotting method (reference value: 16.13%); format: functional
K562 [25] = experiment: Induction of apoptosis in human K562 cells assessed as caspase 3 level after 24 hrs by Western blotting method (reference value: 42.77%); format: functional
K562 [26] = experiment: Induction of apoptosis in human K562 cells assessed as cleaved PARP level after 24 hrs by Western blotting method (reference value: 36.17%); format: functional
K562 [27] = experiment: Induction of apoptosis in human K562 cells assessed as Bcl2 protein level after 72 hrs by Western blotting method (reference value: 7.90%); format: functional
K562 [28] = experiment: Induction of apoptosis in human K562 cells assessed as Bax protein level after 72 hrs by Western blotting method (reference value: 32.81%); format: functional
K562 [29] = experiment: Induction of apoptosis in human K562 cells assessed as caspase 3 level after 72 hrs by Western blotting method (reference value: 17.05%); format: functional
K562 [30] = experiment: Induction of apoptosis in human K562 cells assessed as cleaved PARP level after 72 hrs by Western blotting method (reference value: 18.36%); format: functional
Jurkat = experiment: Antiproliferative activity against human Jurkat cells after 72 hrs by MTT assay; format: functional, cell-based; in short: as §1
HT-29 = experiment: Antiproliferative activity against human HT-29 cells after 72 hrs by MTT assay; format: functional, cell-based; settings: HT-29, 72 h; in short: as §1
MCF7 = experiment: Antiproliferative activity against human MCF7 cells after 72 hrs by MTT assay; format: functional, cell-based; settings: MCF7, 72 h; in short: as §1
MRC5 = experiment: Cytotoxicity against human MRC5 cells after 72 hrs by MTT assay; format: cell-based; settings: MRC5, 72 h; in short: as §1

Compound	Activity (K562 [3])	Activity (K562 [4])	Activity (K562 [5])	Activity (K562 [6])	Activity (K562 [7])	Activity (K562 [8])	Activity (K562 [9])	Activity (K562 [10])	Activity (K562 [11])	Activity (K562 [12])	Activity (K562 [13])	Activity (K562 [14])	Activity (K562 [15])	Activity (K562 [16])	Activity (K562 [17])	Activity (K562 [18])	Activity (K562 [19])	Activity (K562 [20])	Activity (K562 [21])	Activity (K562 [22])	other results
Cl.NC(=O)c1csc([C@@H]2O[C@H](CO)[C@@H](O)[C@H]2N)n1	2.61%	11.13%	35.02%	44.32%	47.22%	33.29%	15.16%	11.26%	10.71%	30.26%	3.6%	6.22%	5.11%	7.67%	78.24%	8.99%	6.88%	66.3%	4.53%	22.33%	pIC50 (K562 [1]; k562): < 4.00; pIC50 ([2]; hl-60): 7.70; pIC50 (Raji; raji): 5.03; pIC50 (HeLa; hela): < 4.00; Activity (K562 [23]): 16.22%; Activity (K562 [24]): 2.16%; Activity (K562 [25]): 16.6%; Activity (K562 [26]): 66.48%; Activity (K562 [27]): 14.5%; Activity (K562 [28]): 81.99%; Activity (K562 [29]): 11.52%; Activity (K562 [30]): 24.41%
[N-]=[N+]=N[C@@H]1[C@H](O)[C@@H](CO)O[C@H]1c1nc(C(N)=O)cs1	2.93%	10.9%	42.67%	42.24%	42.8%	35.04%	11.6%	11.82%	10.73%	38.06%	-0.82%	5.33%	0.69%	4.8%	83.58%	10.94%	5.99%	74.34%	3%	16.67%	pIC50 (K562 [1]; Homo sapiens, K562, 72 h): 6.51; pIC50 ([2]; Homo sapiens, HL-60, 72 h): < 4.00; pIC50 (Jurkat): < 4.00; pIC50 (Raji; Homo sapiens, Raji, 72 h): < 4.00; pIC50 (HT-29): < 4.00; pIC50 (MCF7): 8.40; pIC50 (HeLa; Homo sapiens, HeLa, 72 h): 5.39; pIC50 (MRC5): < 4.00; Activity (K562 [23]): 31.53%; Activity (K562 [24]): 12.4%; Activity (K562 [25]): 47.06%; Activity (K562 [26]): 103.8%; Activity (K562 [27]): 17.3%; Activity (K562 [28]): 85.6%; Activity (K562 [29]): 34.23%; Activity (K562 [30]): 70.23%
CC(=O)N[C@@H]1[C@H](O)[C@@H](CO)O[C@H]1c1nc(C(N)=O)cs1	3.71%	11.17%	43.07%	48.09%	45.03%	31.42%	8.21%	9.32%	12.6%	43.6%	5.88%	24.55%	7.39%	12.48%	75.11%	5.03%	25.03%	62.01%	7.05%	5.93%	pIC50 (K562 [1]; Homo sapiens, K562, 72 h): < 4.00; pIC50 ([2]; Homo sapiens, HL-60, 72 h): < 4.00; pIC50 (Jurkat): < 4.00; pIC50 (Raji; Homo sapiens, Raji, 72 h): 4.83; pIC50 (HT-29): < 4.00; pIC50 (MCF7): 5.41; pIC50 (HeLa; Homo sapiens, HeLa, 72 h): < 4.00; pIC50 (MRC5): 5.28; Activity (K562 [23]): 63.4%; Activity (K562 [24]): 18.43%; Activity (K562 [25]): 90.45%; Activity (K562 [26]): 95.59%; Activity (K562 [27]): 37.09%; Activity (K562 [28]): 98.81%; Activity (K562 [29]): 93.75%; Activity (K562 [30]): 33.66%
COc1cccc(C(=O)N[C@@H]2[C@H](O)[C@@H](CO)O[C@H]2c2nc(C(N)=O)cs2)c1	4.44%	10.84%	39.45%	43.13%	46.71%	34%	9.41%	12.04%	11.88%	37.07%	3.68%	10.33%	5.19%	8.67%	77.99%	8.16%	10.82%	69.98%	2.76%	16.45%	pIC50 (K562 [1]; Homo sapiens, K562, 72 h): < 4.00; pIC50 ([2]; Homo sapiens, HL-60, 72 h): 5.57; pIC50 (Jurkat): 4.63; pIC50 (Raji; Homo sapiens, Raji, 72 h): 5.20; pIC50 (HT-29): < 4.00; pIC50 (MCF7): 5.02; pIC50 (HeLa; Homo sapiens, HeLa, 72 h): < 4.00; pIC50 (MRC5): < 4.00; Activity (K562 [23]): 47.76%; Activity (K562 [24]): 4.66%; Activity (K562 [25]): 104.69%; Activity (K562 [26]): 111.75%; Activity (K562 [27]): 26.7%; Activity (K562 [28]): 89.53%; Activity (K562 [29]): 82.68%; Activity (K562 [30]): 37.39%
NC(=O)c1csc([C@@H]2O[C@H](CO)[C@@H](O)[C@H]2O)n1 [TIAZOFURIN]	2.22%	24.99%	37.08%	35.66%	53.16%	33.62%	7.55%	5.74%	-0.34%	13.71%	3.76%	10.71%	5.27%	11.58%	79.36%	3.79%	13.76%	15.58%	41.24%	29.42%	pIC50 (K562 [1]; Homo sapiens, K562, 72 h): 5.72; pIC50 ([2]; Homo sapiens, HL-60, 72 h): 6.72; pIC50 (MCF7): 5.75; Activity (K562 [23]): 16.16%; Activity (K562 [24]): 37.25%; Activity (K562 [25]): 47.68%; Activity (K562 [26]): 57.93%; Activity (K562 [27]): 27.2%; Activity (K562 [28]): 111.01%; Activity (K562 [29]): 15.38%; Activity (K562 [30]): 44.51%
